ChEMBL document CHEMBL1821697, “Design and synthesis of brain penetrant selective JNK inhibitors with improved pharmacokinetic properties for the prevention of neurodegeneration” (Bioorg Med Chem Lett, 2011)

Legend:
[1] = target: T1, Mitogen-activated protein kinase 10 (Homo sapiens, UniProt P53779); assay: Inhibition of recombinant JNK3 using ser73 of c-jun as substrate preincubated for 15 mins measured after 60 mins by TR-FRET assay
In short: (§1)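 Recombinant JNK enzyme assay run at 10 µM ATP. IC50 values are means of at least three experiments.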

[2] = target: Mitogen-activated protein kinase 8 (Homo sapiens, UniProt P45983); assay: Inhibition of recombinant JNK1 using ser73 of c-jun as substrate preincubated for 15 mins measured after 60 mins by TR-FRET assay; in short: as §1
[3] = target: Mitogen-activated protein kinase 9 (Homo sapiens, UniProt P45984); assay: Inhibition of recombinant JNK2 using ser73 of c-jun as substrate preincubated for 15 mins measured after 60 mins by TR-FRET assay; in short: as §1
[4] = Oxidative metabolic stability in mouse liver microsomes assessed as compound remaining at 1 uM after 30 mins; format: ADME, Microsome; details: read-out: Stability
In short: (§2)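 Test compound was incubated with mouse, rat or human liver microsomes for 30 min. The read-out is percent of parent compound remaining.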

[5] = Oxidative metabolic stability in rat liver microsomes assessed as compound remaining at 1 uM after 30 mins; format: ADME, Microsome; details: read-out: Stability; in short: as §2
[6] = Oxidative metabolic stability in human liver microsomes assessed as compound remaining at 1 uM after 30 mins; format: ADME, Microsome; details: read-out: Stability; in short: as §2
[7] = target: Mitogen-activated protein kinase 14 (Homo sapiens, UniProt Q16539); assay: Inhibition of recombinant p38alpha Thr69/71 of ATF-2 as substrate preincubated for 15 mins measured after 60 mins by TR-FRET assay
[8] = target: T2, Mitogen-activated protein kinase 1 (Homo sapiens, UniProt P28482); assay: Inhibition of recombinant ERK2 using Ser383 of Elk-1 as substrate preincubated for 15 mins measured after 60 mins by TR-FRET assay
[9] = Apparent permeability from apical to basolateral side of MDCK2 cells at 5 uM after 120 mins by LC/MS/MS method; format: ADME, cell-based, Canis lupus familiaris, MDCK-II; details: dog, MDCK
[10] = system: MDR1; assay: Efflux ratio of permeability across MDCK2 expressing MDR1 at 5 uM after 120 mins by LC/MS/MS method; format: ADME, Canis lupus familiaris, MDCK-II; details: dog, MDCK-MDR1
[11] = AUC in mouse brain at 1 mg/kg, iv; format: ADME, organism-based; design: dose 1 mg/kg, route intravenous
In short: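 Mice were dosed intravenously at 1 mg/kg. Brain exposure was expressed as AUC (ng h/mL) alongside the brain/plasma ratio.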

[12] = Ratio of drug level in brain to plasma in mouse at 1 mg/kg, iv; format: ADME, organism-based; design: dose 1 mg/kg, route intravenous; details: read-out: BPR
In short: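 Single intravenous dose of 1 mg/kg in mice. Brain exposure was reported as brain AUC (ng h/mL), together with the brain-to-plasma ratio.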

[13] = Half life in rat at 1 mg/kg, iv; format: ADME, organism-based; design: dose 1 mg/kg, route intravenous; details: in vivo
In short: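 Rats were given a single intravenous dose of 1 mg/kg. Half-life is reported in min, together with clearance (mL/h/kg).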

[14] = system: Rattus norvegicus; assay: AUC in rat at 2 mg/kg, po; format: ADME, organism-based, Plasma; design: dose 2 mg/kg, route oral; details: in vivo
In short: (§3)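 Rats received an oral dose of 2 mg/kg. Plasma AUC is reported in nmol h/mL. Oral bioavailability (F%) was calculated against a 1 mg/kg intravenous dose.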

[15] = system: Rattus norvegicus; assay: Oral bioavailability in rat at 2 mg/kg; format: ADME, organism-based; details: in vivo; in short: as §3
[16] = system: Cortical neurone; assay: Neuroprotective activity in human cerebral cortical neurons assessed as reversal of amyloid beta-induced neuronal damage after 2 to 3 days; format: functional
In short: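 Human cortical neurons were exposed to amyloid-β in a neurotoxicity assay. Neuroprotection by the inhibitor was expressed as an EC50.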

[17] = target: Tyrosine-protein kinase ABL1 (Homo sapiens) (UniProt P00519); assay: Inhibition of Abl1 at 10 uM
[18] = target: RAC-alpha serine/threonine-protein kinase (Homo sapiens) (UniProt P31749); assay: Inhibition of AKT1 at 10 uM
[19] = target: Aurora kinase A (Homo sapiens) (UniProt O14965); assay: Inhibition of AURKA at 10 uM
[20] = target: Calcium/calmodulin-dependent protein kinase type II subunit alpha (Homo sapiens) (UniProt Q9UQM7); assay: Inhibition of CAMK2A at 10 uM
[21] = target: Cyclin-dependent kinase 1/cyclin B1 (Homo sapiens) (UniProt P06493+P14635); assay: Inhibition of CDK1/Cyclin B1 at 10 uM; format: protein-complex assay
[22] = target: Cyclin-dependent kinase 2/cyclin A (Homo sapiens) (UniProt P24941+P20248+P78396); assay: Inhibition of CDK2/Cyclin A at 10 uM; format: protein-complex assay
[23] = target: Cyclin-dependent kinase 5/CDK5 activator 1 (Homo sapiens) (UniProt Q00535+Q15078); assay: Inhibition of CDK5/P25 at 10 uM; format: protein-complex assay
[24] = target: Serine/threonine-protein kinase Chk1 (Homo sapiens) (UniProt O14757); assay: Inhibition of CHEK1 at 10 uM
[25] = target: Dual specificity protein kinase CLK1 (Homo sapiens) (UniProt P49759); assay: Inhibition of CLK1 at 10 uM
[26] = target: Macrophage colony-stimulating factor 1 receptor (Homo sapiens) (UniProt P07333); assay: Inhibition of CSF1R at 10 uM
[27] = target: Dual specificity tyrosine-phosphorylation-regulated kinase 1B (Homo sapiens) (UniProt Q9Y463); assay: Inhibition of DYRK1B at 10 uM
[28] = target: Receptor tyrosine-protein kinase erbB-4 (Homo sapiens) (UniProt Q15303); assay: Inhibition of ERBB4 at 10 uM
[29] = target: Receptor-type tyrosine-protein kinase FLT3 (Homo sapiens) (UniProt P36888); assay: Inhibition of FLT3 at 10 uM
[30] = target: Glycogen synthase kinase-3 beta (Homo sapiens) (UniProt P49841); assay: Inhibition of GSK3-beta at 10 uM
[31] = target: Insulin receptor (Homo sapiens) (UniProt P06213); assay: Inhibition of INSR at 10 uM
[32] = target: Tyrosine-protein kinase JAK1 (Homo sapiens) (UniProt P23458); assay: Inhibition of JAK1 at 10 uM
[33] = target: Tyrosine-protein kinase Lck (Homo sapiens) (UniProt P06239); assay: Inhibition of LCK at 10 uM
[34] = target: Leucine-rich repeat serine/threonine-protein kinase 2 (Homo sapiens) (UniProt Q5S007); assay: Inhibition of LRRK2 at 10 uM
[35] = target: T2, Mitogen-activated protein kinase 1; assay: Inhibition of ERK2 at 10 uM
[36] = target: T1, Mitogen-activated protein kinase 10; assay: Inhibition of JNK3 at 10 uM using 100 uM of ATP
[37] = target: Serine/threonine-protein kinase MARK2 (Homo sapiens) (UniProt Q7KZI7); assay: Inhibition of MARK2 at 10 uM
[38] = target: Serine/threonine-protein kinase PAK 4 (Homo sapiens) (UniProt O96013); assay: Inhibition of PAK4 at 10 uM
[39] = target: Platelet-derived growth factor receptor alpha (Homo sapiens) (UniProt P16234); assay: Inhibition of PDGFRA at 10 uM
[40] = target: PI3-kinase p110-alpha/p85-alpha (Homo sapiens) (UniProt P27986+P42336); assay: Inhibition of PIK3CA/PIK3R1 at 10 uM; format: protein-complex assay
[41] = target: Serine/threonine-protein kinase PLK1 (Homo sapiens) (UniProt P53350); assay: Inhibition of PLK1 at 10 uM
[42] = target: Serine/threonine-protein kinase PLK2 (Homo sapiens) (UniProt Q9NYY3); assay: Inhibition of PLK2 at 10 uM
[43] = target: Serine/threonine-protein kinase PLK3 (Homo sapiens) (UniProt Q9H4B4); assay: Inhibition of PLK3 at 10 uM
[44] = target: cAMP-dependent protein kinase catalytic subunit alpha (Homo sapiens) (UniProt P17612); assay: Inhibition of PRKACA at 10 uM
[45] = target: Protein kinase C beta type (Homo sapiens) (UniProt P05771); assay: Inhibition of PRKCB1 at 10 uM
[46] = target: Protein-tyrosine kinase 2-beta (Homo sapiens) (UniProt Q14289); assay: Inhibition of PTK2B at 10 uM
[47] = system: RAF proto-oncogene serine/threonine-protein kinase (Homo sapiens), P04049 [Y340D,Y341D]; assay: Inhibition of c-Raf Y340D Y341D mutant at 10 uM using 100 uM of ATP
[48] = target: Proto-oncogene tyrosine-protein kinase receptor Ret (Homo sapiens) (UniProt P07949); assay: Inhibition of RET at 10 uM
[49] = target: Receptor-interacting serine/threonine-protein kinase 2 (Homo sapiens) (UniProt O43353); assay: Inhibition of RIPK2 at 10 uM
[50] = target: Rho-associated protein kinase 2 (Homo sapiens) (UniProt O75116); assay: Inhibition of ROCK2 at 10 uM
[51] = target: Serine/threonine-protein kinase 3 (Homo sapiens) (UniProt Q13188); assay: Inhibition of STK3 at 10 uM
[52] = target: Tyrosine-protein kinase SYK (Homo sapiens) (UniProt P43405); assay: Inhibition of SYK at 10 uM

T1 sequence (P53779 whole entry): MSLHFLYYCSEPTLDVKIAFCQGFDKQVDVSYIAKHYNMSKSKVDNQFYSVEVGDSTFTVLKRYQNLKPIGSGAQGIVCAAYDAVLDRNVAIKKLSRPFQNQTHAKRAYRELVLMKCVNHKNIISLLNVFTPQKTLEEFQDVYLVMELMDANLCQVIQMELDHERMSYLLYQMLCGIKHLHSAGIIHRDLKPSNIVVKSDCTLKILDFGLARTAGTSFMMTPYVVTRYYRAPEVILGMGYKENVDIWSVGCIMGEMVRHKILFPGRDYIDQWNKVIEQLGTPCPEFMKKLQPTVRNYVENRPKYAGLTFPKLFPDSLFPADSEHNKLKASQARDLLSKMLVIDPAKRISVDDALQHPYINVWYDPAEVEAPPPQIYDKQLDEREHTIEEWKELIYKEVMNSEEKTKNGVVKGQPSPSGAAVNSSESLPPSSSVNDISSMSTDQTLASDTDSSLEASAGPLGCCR
T2 sequence (P28482 whole entry): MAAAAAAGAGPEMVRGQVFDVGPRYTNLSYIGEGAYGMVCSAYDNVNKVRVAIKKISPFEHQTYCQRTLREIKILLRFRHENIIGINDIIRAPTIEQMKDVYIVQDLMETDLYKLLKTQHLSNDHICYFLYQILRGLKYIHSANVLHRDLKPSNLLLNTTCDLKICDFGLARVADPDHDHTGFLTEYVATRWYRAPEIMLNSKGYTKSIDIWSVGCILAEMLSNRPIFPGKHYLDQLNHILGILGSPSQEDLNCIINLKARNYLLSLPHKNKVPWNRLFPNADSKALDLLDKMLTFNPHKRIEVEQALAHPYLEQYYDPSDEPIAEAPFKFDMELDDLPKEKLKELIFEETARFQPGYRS
Sequence of RAF proto-oncogene serine/threonine-protein kinase (Homo sapiens), P04049 [Y340D,Y341D] (P04049 whole entry Y340D/Y341D): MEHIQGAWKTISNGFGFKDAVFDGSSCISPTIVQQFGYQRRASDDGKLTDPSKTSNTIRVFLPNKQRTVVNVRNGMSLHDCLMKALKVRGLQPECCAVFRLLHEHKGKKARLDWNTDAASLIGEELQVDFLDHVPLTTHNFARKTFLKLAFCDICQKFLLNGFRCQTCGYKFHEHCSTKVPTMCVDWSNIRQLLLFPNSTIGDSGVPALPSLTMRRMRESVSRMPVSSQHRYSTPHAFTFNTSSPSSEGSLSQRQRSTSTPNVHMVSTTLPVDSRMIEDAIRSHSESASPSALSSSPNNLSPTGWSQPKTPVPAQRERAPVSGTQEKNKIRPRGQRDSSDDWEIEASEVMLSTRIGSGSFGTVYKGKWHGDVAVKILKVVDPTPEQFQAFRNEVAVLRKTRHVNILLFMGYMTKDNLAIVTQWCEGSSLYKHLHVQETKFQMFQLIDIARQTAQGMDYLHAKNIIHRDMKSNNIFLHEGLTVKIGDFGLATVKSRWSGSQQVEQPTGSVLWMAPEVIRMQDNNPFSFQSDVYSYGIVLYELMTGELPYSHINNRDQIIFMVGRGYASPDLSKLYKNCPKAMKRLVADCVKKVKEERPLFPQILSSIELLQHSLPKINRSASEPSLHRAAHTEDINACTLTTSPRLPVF
Sequence of Serine/threonine-protein kinase 3 (Homo sapiens) (Q13188 whole entry): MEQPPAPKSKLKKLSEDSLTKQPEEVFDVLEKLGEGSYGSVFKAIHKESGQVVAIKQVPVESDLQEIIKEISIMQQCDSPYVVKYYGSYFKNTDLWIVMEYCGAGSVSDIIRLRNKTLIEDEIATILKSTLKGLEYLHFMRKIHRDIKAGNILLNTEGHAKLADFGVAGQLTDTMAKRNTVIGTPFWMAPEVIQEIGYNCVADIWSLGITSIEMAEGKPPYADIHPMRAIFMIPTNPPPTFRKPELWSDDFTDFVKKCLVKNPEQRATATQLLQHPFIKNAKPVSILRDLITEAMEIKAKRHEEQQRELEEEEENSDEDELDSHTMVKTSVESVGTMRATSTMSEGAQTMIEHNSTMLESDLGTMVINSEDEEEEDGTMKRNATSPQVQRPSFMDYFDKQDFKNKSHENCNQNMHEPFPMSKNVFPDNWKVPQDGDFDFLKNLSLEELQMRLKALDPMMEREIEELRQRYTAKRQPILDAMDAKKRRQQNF
Sequence of Cyclin-dependent kinase 5/CDK5 activator 1 (Homo sapiens) (Q00535 whole entry): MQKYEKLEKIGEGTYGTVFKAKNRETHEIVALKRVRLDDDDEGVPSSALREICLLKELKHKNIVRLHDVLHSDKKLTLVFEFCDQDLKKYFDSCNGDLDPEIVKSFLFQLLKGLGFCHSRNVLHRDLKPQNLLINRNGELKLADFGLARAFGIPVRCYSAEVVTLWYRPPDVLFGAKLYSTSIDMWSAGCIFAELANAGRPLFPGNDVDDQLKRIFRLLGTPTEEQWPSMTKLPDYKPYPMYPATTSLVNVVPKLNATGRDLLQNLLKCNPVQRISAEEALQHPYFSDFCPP
Sequence of Cyclin-dependent kinase 5/CDK5 activator 1 (Homo sapiens) (Q15078 99-307 partner limits assumed): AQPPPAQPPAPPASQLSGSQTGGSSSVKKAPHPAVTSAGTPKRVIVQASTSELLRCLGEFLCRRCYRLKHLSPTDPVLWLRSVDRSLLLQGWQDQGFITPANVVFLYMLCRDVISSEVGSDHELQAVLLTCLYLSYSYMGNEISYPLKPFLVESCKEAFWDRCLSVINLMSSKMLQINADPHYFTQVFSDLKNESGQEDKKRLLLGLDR
Sequence of Rho-associated protein kinase 2 (Homo sapiens) (O75116 whole entry, looked up): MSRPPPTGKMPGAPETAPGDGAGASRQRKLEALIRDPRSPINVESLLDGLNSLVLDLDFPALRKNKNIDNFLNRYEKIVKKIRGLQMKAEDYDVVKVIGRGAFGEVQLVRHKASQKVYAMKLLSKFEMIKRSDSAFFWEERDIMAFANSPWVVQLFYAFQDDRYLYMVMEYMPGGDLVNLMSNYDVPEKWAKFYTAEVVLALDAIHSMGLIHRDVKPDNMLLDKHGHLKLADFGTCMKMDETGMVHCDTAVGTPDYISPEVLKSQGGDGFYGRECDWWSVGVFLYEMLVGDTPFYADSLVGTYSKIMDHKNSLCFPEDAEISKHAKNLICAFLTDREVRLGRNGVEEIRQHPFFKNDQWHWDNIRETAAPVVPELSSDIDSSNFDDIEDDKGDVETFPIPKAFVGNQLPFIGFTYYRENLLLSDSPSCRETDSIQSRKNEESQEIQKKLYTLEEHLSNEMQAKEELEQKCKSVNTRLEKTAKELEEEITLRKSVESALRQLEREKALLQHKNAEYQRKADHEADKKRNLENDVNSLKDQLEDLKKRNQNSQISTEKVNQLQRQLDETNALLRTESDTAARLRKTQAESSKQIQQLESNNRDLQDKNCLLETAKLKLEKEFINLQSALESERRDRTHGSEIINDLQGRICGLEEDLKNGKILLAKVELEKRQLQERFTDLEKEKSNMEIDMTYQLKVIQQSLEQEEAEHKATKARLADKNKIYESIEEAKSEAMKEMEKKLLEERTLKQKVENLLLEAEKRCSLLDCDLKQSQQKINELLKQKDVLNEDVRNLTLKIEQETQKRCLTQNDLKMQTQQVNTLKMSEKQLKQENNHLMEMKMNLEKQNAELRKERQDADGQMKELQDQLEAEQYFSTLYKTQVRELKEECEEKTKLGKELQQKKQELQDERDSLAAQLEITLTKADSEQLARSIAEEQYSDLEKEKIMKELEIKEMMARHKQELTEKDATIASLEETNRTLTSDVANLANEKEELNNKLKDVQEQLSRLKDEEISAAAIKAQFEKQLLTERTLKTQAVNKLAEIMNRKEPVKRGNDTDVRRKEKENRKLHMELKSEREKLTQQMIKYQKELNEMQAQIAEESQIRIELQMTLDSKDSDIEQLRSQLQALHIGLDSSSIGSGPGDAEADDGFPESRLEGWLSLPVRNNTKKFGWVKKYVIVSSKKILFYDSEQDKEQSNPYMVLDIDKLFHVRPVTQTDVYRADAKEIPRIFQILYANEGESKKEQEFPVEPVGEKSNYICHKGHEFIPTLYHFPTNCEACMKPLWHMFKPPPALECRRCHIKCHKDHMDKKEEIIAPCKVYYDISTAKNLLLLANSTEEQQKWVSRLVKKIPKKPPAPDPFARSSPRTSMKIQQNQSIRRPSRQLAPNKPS
Sequence of Glycogen synthase kinase-3 beta (Homo sapiens) (P49841 whole entry, looked up): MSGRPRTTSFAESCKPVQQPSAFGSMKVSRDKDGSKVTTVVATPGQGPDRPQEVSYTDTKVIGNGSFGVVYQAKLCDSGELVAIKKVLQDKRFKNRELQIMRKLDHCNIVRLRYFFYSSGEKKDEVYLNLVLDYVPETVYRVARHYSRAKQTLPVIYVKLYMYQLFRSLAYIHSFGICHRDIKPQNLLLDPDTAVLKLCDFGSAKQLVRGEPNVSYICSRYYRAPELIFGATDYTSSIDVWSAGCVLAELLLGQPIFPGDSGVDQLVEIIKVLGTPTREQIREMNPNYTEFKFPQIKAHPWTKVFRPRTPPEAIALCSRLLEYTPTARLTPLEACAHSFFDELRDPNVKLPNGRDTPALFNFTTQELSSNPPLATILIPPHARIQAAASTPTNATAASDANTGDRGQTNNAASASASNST
Sequence of Serine/threonine-protein kinase Chk1 (Homo sapiens) (O14757 whole entry): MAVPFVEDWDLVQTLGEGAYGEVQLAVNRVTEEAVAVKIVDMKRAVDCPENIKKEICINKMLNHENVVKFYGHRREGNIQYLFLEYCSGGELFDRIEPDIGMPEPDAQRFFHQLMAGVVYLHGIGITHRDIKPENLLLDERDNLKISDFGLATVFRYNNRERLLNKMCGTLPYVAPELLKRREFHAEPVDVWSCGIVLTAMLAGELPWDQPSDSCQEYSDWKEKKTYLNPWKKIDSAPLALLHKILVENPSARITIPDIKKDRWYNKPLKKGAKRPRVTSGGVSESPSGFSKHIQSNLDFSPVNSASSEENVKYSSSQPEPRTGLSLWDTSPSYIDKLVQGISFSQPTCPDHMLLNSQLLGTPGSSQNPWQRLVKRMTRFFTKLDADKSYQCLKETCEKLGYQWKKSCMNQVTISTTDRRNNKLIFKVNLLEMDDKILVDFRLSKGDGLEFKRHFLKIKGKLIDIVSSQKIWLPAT

O=C(Cn1c(=O)ccc2cc(C(F)(F)F)ccc21)Nc1scc(Br)c1-c1ncn[nH]1
IC50 [1]: 9 nM
IC50 [2]: 2 nM
IC50 [3]: 5 nM
remaining at 0.5 h, 1 µM [4]: 58%
remaining at 0.5 h, 1 µM [5]: 35%
remaining at 0.5 h, 1 µM [6]: 67%
IC50 [7]: > 50000 nM
IC50 [8]: > 50000 nM
Papp A→B at 2 h, 5 µM [9]: 3.62 ×10⁻⁶ cm/s
efflux ratio at 2 h, 5 µM [10]: 0.61
AUC [11]: 235 ng·h/mL
Kp [12]: 0.7
half-life [13]: 4.6 min
AUC [14]: 1310 ng·h/mL
F [15]: 34%
EC50 [16]: 2900 nM
inhibition [17]: 0%
inhibition [18]: 2%
inhibition [19]: 5%
inhibition [20]: 4%
inhibition [21]: 1%
inhibition [22]: 2%
inhibition [23]: 2%
inhibition [24]: 10%
inhibition [25]: 5%
inhibition [26]: -2%
inhibition [27]: 11%
inhibition [28]: -2%
inhibition [29]: 7%
inhibition [30]: 5%
inhibition [31]: -3%
inhibition [32]: 0%
inhibition [33]: 8%
inhibition [34]: 13%
inhibition [35]: -2%
inhibition [36]: 96%
inhibition [37]: 4%
inhibition [38]: 3%
inhibition [39]: 0%
inhibition [40]: 6%
inhibition [41]: 3%
inhibition [42]: 10%
inhibition [43]: -8%
inhibition [44]: 0%
inhibition [45]: 4%
inhibition [46]: -5%
inhibition [47]: 10%
inhibition [48]: 4%
inhibition [49]: -7%
inhibition [50]: 11%
inhibition [51]: 4%
inhibition [52]: 15%
